Test results taken from ChEMBL document CHEMBL1126015, “Heteroatom analogues of bemoradan: chemistry and cardiotonic activity of 1,4-benzothiazinylpyridazinones” (J Med Chem, 1992).

Legend:
Canis familiaris [1] = test: Increase in cardiac force in dog at 75 ug/kg intravenous dose; format: functional, Canis lupus familiaris
Canis familiaris [2] = test: 50% increase in cardiac force in dog by intravenous dose; format: functional; conditions: Canis lupus familiaris, Heart
Method in brief: (§1)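 Anesthetized dogs; the value is the dose, given iv or intraduodenally, that raises cardiac force by 50%.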

Canis familiaris [3] = organism: Canis familiaris; test: 50% increase in cardiac force in dog by id dose; format: functional; conditions: Canis lupus familiaris, Heart; method in brief: as §1

Row | Structure (SMILES) | Change (Canis familiaris [1]) | ED50 (Canis familiaris [2]) | ED50 (Canis familiaris [3])
1 | O=C1CCC(c2ccc3c(c2)SCC(=O)N3)=NN1 | 62% |  | 
2 | CN1C(=O)CS(=O)(=O)c2cc(C3=NNC(=O)CC3)ccc21 | 20% |  | 
3 | CN1C(=O)C[S+]([O-])c2cc(C3=NNC(=O)CC3)ccc21 (stereo unspecified) | -3% |  | 
4 | CN1C(=O)CSc2cc(C3=NNC(=O)CC3)ccc21 | 38% |  | 
5 | CC1CC(=O)NN=C1c1ccc2c(c1)OCC(=O)N2 (stereo unspecified) [BEMORADAN] |  | 5.4 µg/kg | 10 µg/kg
